Measured values published in ChEMBL document CHEMBL2086252, “Syntheses and evaluation of anticonvulsant activity of novel branched alkyl carbamates” (J Med Chem, 2012).
The source made the active and inactive calls. The rule behind the calls is not given here.

What was measured:
Rattus norvegicus [1] = assay: Neurotoxicity in pilocarpine-induced status epilepticus Sprague-Dawley albino rat model assessed as minimal motor impairment at 300 mg/kg, ip after 1 hr by rotarod test; assay type: toxicity, organism-based; set-up: dose 300 mg/kg, route intraperitoneal; conditions: in vivo
Summary of the method: (§1)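 Rat pilocarpine status epilepticus model: test carbamate given at 0 or 30 min after the first observed Racine stage 3 motor seizure, which marks SE onset. Neurotoxicity was scored within the same model.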

Rattus norvegicus [2] = assay: Neurotoxicity in pilocarpine-induced status epilepticus Sprague-Dawley albino rat model assessed as minimal motor impairment at 100 mg/kg, ip after 0.5 hrs by rotarod test; assay type: toxicity, organism-based; set-up: dose 100 mg/kg, route intraperitoneal; conditions: in vivo
Mus musculus [3] = assay: Anticonvulsant activity in albino CF1 mouse assessed as protection against maximal electroshock-induced seizures at 30 mg/kg, ip after 4 hrs; assay type: functional, organism-based; set-up: dose 30 mg/kg
Summary of the method: (§2)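 Mice dosed ip at 30, 100 or 300 mg/kg, then tested 0.5 h and 4 h after administration in the MES or scMet test. Protection was recorded as animals protected over animals tested. Neurotoxicity was recorded as motor impairment or sedation, as animals affected over animals tested.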

Rattus norvegicus [4] = assay: Neurotoxicity in Sprague-Dawley albino rat assessed as minimal motor impairment at 30 mg/kg, po by rotarod test; assay type: toxicity, organism-based; set-up: dose 30 mg/kg, route oral; conditions: in vivo
Summary of the method: (§3)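 Rats dosed orally. Anti-MES protection was scored as animals protected over animals tested at each time after dosing. Neurotoxicity was scored as motor impairment or sedation, as animals affected over animals tested.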

Rattus norvegicus [5] = assay: Anticonvulsant activity in Sprague-Dawley albino rat assessed as protection against maximal electroshock-induced seizures at 30 mg/kg, po after 30 mins; assay type: functional, organism-based; set-up: dose 30 mg/kg; summary of the method: as §3
Mus musculus [6] = assay: Anticonvulsant activity in albino CF1 mouse assessed as protection against subcutaneous metrazol-induced seizures at 300 mg/kg, ip after 4 hrs; assay type: functional, organism-based; set-up: dose 300 mg/kg; summary of the method: as §2
Rattus norvegicus [7] = assay: Neurotoxicity in pilocarpine-induced status epilepticus Sprague-Dawley albino rat model assessed as minimal motor impairment at 300 mg/kg, ip after 0.25 hr by rotarod test; assay type: toxicity, organism-based; set-up: dose 300 mg/kg, route intraperitoneal; conditions: in vivo; summary of the method: as §1
Rattus norvegicus [8] = assay: Neurotoxicity in pilocarpine-induced status epilepticus Sprague-Dawley albino rat model assessed as minimal motor impairment at 100 mg/kg, ip after 1 hr by rotarod test; assay type: toxicity, organism-based; set-up: dose 100 mg/kg, route intraperitoneal; conditions: in vivo
Mus musculus [9] = assay: Anticonvulsant activity in albino CF1 mouse assessed as protection against subcutaneous metrazol-induced seizures at 300 mg/kg, ip after 0.5 hrs; assay type: functional, organism-based; set-up: dose 300 mg/kg; summary of the method: as §2
Rattus norvegicus [10] = assay: Neurotoxicity in pilocarpine-induced status epilepticus Sprague-Dawley albino rat model assessed as minimal motor impairment at 100 mg/kg, ip after 2 hrs by rotarod test; assay type: toxicity, organism-based; set-up: dose 100 mg/kg, route intraperitoneal; conditions: in vivo
Mus musculus [11] = assay: Anticonvulsant activity in albino CF1 mouse assessed as protection against subcutaneous metrazol-induced seizures at 100 mg/kg, ip after 0.5 hrs; assay type: functional, organism-based; set-up: dose 100 mg/kg; summary of the method: as §2
Mus musculus [12] = assay: Anticonvulsant activity in albino CF1 mouse assessed as protection against subcutaneous metrazol-induced seizures at 100 mg/kg, ip after 4 hrs; assay type: functional, organism-based; set-up: dose 100 mg/kg; summary of the method: as §2
Mus musculus [13] = assay: Anticonvulsant activity in albino CF1 mouse assessed as protection against maximal electroshock-induced seizures at 300 mg/kg, ip after 4 hrs; assay type: functional, organism-based; set-up: dose 300 mg/kg; summary of the method: as §2
Mus musculus [14] = assay: Neurotoxicity in albino CF1 mouse assessed as minimal motor impairment at 30 mg/kg, ip after 4 hrs by rotarod test; assay type: toxicity, organism-based; set-up: dose 30 mg/kg, route intraperitoneal; conditions: in vivo; summary of the method: as §2
Mus musculus [15] = assay: Anticonvulsant activity in albino CF1 mouse assessed as protection against subcutaneous metrazol-induced seizures at 30 mg/kg, ip after 4 hrs; assay type: functional, organism-based; set-up: dose 30 mg/kg; summary of the method: as §2
Mus musculus [16] = assay: Neurotoxicity in albino CF1 mouse assessed as minimal motor impairment at 300 mg/kg, ip after 0.5 hrs by rotarod test; assay type: toxicity, organism-based; set-up: dose 300 mg/kg, route intraperitoneal; conditions: in vivo; summary of the method: as §2
Rattus norvegicus [17] = assay: Anticonvulsant activity in Sprague-Dawley albino rat assessed as protection against maximal electroshock-induced seizures at 30 mg/kg, po after 1 hr; assay type: functional, organism-based; set-up: dose 30 mg/kg; summary of the method: as §3
Rattus norvegicus [18] = assay: Neurotoxicity in pilocarpine-induced status epilepticus Sprague-Dawley albino rat model assessed as minimal motor impairment at 300 mg/kg, ip after 2 hrs by rotarod test; assay type: toxicity, organism-based; set-up: dose 300 mg/kg, route intraperitoneal; conditions: in vivo; summary of the method: as §1
Mus musculus [19] = assay: Neurotoxicity in albino CF1 mouse assessed as minimal motor impairment at 100 mg/kg, ip after 4 hrs by rotarod test; assay type: toxicity, organism-based; set-up: dose 100 mg/kg, route intraperitoneal; conditions: in vivo; summary of the method: as §2
Rattus norvegicus [20] = assay: Anticonvulsant activity in Sprague-Dawley albino rat assessed as protection against maximal electroshock-induced seizures at 30 mg/kg, po after 2 hrs; assay type: functional, organism-based; set-up: dose 30 mg/kg; summary of the method: as §3
Mus musculus [21] = assay: Anticonvulsant activity in albino CF1 mouse assessed as protection against subcutaneous metrazol-induced seizures at 30 mg/kg, ip after 0.5 hrs; assay type: functional, organism-based; set-up: dose 30 mg/kg; summary of the method: as §2
Mus musculus [22] = assay: Neurotoxicity in albino CF1 mouse assessed as minimal motor impairment at 30 mg/kg, ip after 0.5 hrs by rotarod test; assay type: toxicity, organism-based; set-up: dose 30 mg/kg, route intraperitoneal; conditions: in vivo; summary of the method: as §2
Rattus norvegicus [23] = assay: Neurotoxicity in pilocarpine-induced status epilepticus Sprague-Dawley albino rat model assessed as minimal motor impairment at 300 mg/kg, ip after 0.5 hrs by rotarod test; assay type: toxicity, organism-based; set-up: dose 300 mg/kg, route intraperitoneal; conditions: in vivo; summary of the method: as §1
Mus musculus [24] = assay: Anticonvulsant activity in albino CF1 mouse assessed as protection against maximal electroshock-induced seizures at 30 mg/kg, ip after 0.5 hrs; assay type: functional, organism-based; set-up: dose 30 mg/kg; summary of the method: as §2
Rattus norvegicus [25] = assay: Neurotoxicity in pilocarpine-induced status epilepticus Sprague-Dawley albino rat model assessed as minimal motor impairment at 100 mg/kg, ip after 4 hrs by rotarod test; assay type: toxicity, organism-based; set-up: dose 100 mg/kg, route intraperitoneal; conditions: in vivo
Mus musculus [26] = assay: Anticonvulsant activity in albino CF1 mouse assessed as protection against maximal electroshock-induced seizures at 300 mg/kg, ip after 0.5 hrs; assay type: functional, organism-based; set-up: dose 300 mg/kg; summary of the method: as §2
Mus musculus [27] = assay: Neurotoxicity in albino CF1 mouse assessed as minimal motor impairment at 100 mg/kg, ip after 0.5 hrs by rotarod test; assay type: toxicity, organism-based; set-up: dose 100 mg/kg, route intraperitoneal; conditions: in vivo; summary of the method: as §2
Mus musculus [28] = assay: Anticonvulsant activity in albino CF1 mouse assessed as protection against maximal electroshock-induced seizures at 100 mg/kg, ip after 0.5 hrs; assay type: functional, organism-based; set-up: dose 100 mg/kg; summary of the method: as §2
Rattus norvegicus [29] = assay: Anticonvulsant activity in Sprague-Dawley albino rat assessed as protection against pilocarpine-induced status epilepticus at 200 mg/kg, ip; assay type: functional, organism-based; set-up: dose 200 mg/kg
Summary of the method: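 Pilocarpine status epilepticus model in rats. Number and severity of convulsive seizures were observed behaviourally.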

Rattus norvegicus [30] = assay: Neurotoxicity in pilocarpine-induced status epilepticus Sprague-Dawley albino rat model assessed as minimal motor impairment at 100 mg/kg, ip after 0.25 hr by rotarod test; assay type: toxicity, organism-based; set-up: dose 100 mg/kg, route intraperitoneal; conditions: in vivo
Mus musculus [31] = assay: Anticonvulsant activity in albino CF1 mouse assessed as protection against maximal electroshock-induced seizures at 100 mg/kg, ip after 4 hrs; assay type: functional, organism-based; set-up: dose 100 mg/kg; summary of the method: as §2
Mus musculus [32] = assay: Neurotoxicity in albino CF1 mouse assessed as minimal motor impairment at 300 mg/kg, ip after 4 hrs by rotarod test; assay type: toxicity, organism-based; set-up: dose 300 mg/kg, route intraperitoneal; conditions: in vivo; summary of the method: as §2

CC(C)(C)COC(N)=O
Activity (Rattus norvegicus [1]): Toxic
Activity (Rattus norvegicus [2]): Non-toxic
Activity (Mus musculus [3]): inactive
Activity (Rattus norvegicus [4]): Non-toxic
Activity (Rattus norvegicus [5]): inactive
Activity (Mus musculus [6]): inactive
Activity (Rattus norvegicus [7]): Toxic
Activity (Rattus norvegicus [8]): Non-toxic
Activity (Mus musculus [9]): inactive
Activity (Rattus norvegicus [10]): Non-toxic
Activity (Mus musculus [11]): inactive
Activity (Mus musculus [12]): inactive
Activity (Mus musculus [13]): inactive
Activity (Mus musculus [14]): Non-toxic
Activity (Mus musculus [15]): inactive
Activity (Mus musculus [16]): Non-toxic
Activity (Rattus norvegicus [17]): inactive
Activity (Rattus norvegicus [18]): Toxic
Activity (Mus musculus [19]): Non-toxic
Activity (Rattus norvegicus [20]): inactive
Activity (Mus musculus [21]): inactive
Activity (Mus musculus [22]): Non-toxic
Activity (Rattus norvegicus [23]): Toxic
Activity (Mus musculus [24]): inactive
Activity (Rattus norvegicus [25]): Non-toxic
Activity (Mus musculus [26]): inactive
Activity (Mus musculus [27]): Non-toxic
Activity (Mus musculus [28]): inactive
Activity (Rattus norvegicus [29]): Active
Activity (Rattus norvegicus [30]): Non-toxic
Activity (Mus musculus [31]): inactive
Activity (Mus musculus [32]): Non-toxic
